Experimental data as given in publication PMC9988221 (Journal of Clinical Psychopharmacology, 2023).
Where two headings read alike, the source gives them in different places. Marks after values point to notes of the source that are not given here.

How the values were obtained:
[1] = type: in vivo, human; conditions: for AUC0–tz, gMean / Cmax, gMean / AUC(0-t) / AUC(0-inf) / Cmax / half-life: plasma; for AUC(0-t) / AUC(0-inf) / Cmax / half-life: male, human; for AUC(0-t): AUC0–tz; for AUC(0-inf): AUC0–∞; for AUC0–tz, Adjusted gMean Ratio (90% CI) / Cmax, Adjusted gMean Ratio (90% CI): probe drug + steady-state BI 425809 25 mg vs probe drug only
P-gp = P-gp (Homo sapiens, UniProt P08183); type: in vitro ADME; conditions: Caco-2 cell monolayer; zosuquidar 1 μM, BI 425809 1-100 μM
Outline: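 Bidirectional Caco-2 monolayer transport in HBSS with 15 mM HEPES, pH 7.4, after 30 min equilibration. [³H]digoxin (1 μM) went in the donor side, and test compound (1–100 μM) or zosuquidar (1 μM) on both sides. After 30 min preincubation, sampling ran to 90 min and was read by scintillation counting. Papp gave the B-to-A/A-to-B efflux ratio, and IC50 with slope factor came from nonlinear regression of efflux ratio against inhibitor concentration.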

[2] = +BI 425809 25 mg at steady state
[3] = Probe Drug + BI 425809 25 mg once daily at steady state, healthy males
[4] = probe drug alone (cocktail or digoxin alone)
[5] = arithmetic mean (SD), +BI 425809 25 mg at steady state
[6] = gMean, Probe Drug + BI 425809 25 mg once daily at steady state, healthy males
[7] = gMean, Probe Drug Only, healthy males

Chain of P-gp (P08183 whole entry): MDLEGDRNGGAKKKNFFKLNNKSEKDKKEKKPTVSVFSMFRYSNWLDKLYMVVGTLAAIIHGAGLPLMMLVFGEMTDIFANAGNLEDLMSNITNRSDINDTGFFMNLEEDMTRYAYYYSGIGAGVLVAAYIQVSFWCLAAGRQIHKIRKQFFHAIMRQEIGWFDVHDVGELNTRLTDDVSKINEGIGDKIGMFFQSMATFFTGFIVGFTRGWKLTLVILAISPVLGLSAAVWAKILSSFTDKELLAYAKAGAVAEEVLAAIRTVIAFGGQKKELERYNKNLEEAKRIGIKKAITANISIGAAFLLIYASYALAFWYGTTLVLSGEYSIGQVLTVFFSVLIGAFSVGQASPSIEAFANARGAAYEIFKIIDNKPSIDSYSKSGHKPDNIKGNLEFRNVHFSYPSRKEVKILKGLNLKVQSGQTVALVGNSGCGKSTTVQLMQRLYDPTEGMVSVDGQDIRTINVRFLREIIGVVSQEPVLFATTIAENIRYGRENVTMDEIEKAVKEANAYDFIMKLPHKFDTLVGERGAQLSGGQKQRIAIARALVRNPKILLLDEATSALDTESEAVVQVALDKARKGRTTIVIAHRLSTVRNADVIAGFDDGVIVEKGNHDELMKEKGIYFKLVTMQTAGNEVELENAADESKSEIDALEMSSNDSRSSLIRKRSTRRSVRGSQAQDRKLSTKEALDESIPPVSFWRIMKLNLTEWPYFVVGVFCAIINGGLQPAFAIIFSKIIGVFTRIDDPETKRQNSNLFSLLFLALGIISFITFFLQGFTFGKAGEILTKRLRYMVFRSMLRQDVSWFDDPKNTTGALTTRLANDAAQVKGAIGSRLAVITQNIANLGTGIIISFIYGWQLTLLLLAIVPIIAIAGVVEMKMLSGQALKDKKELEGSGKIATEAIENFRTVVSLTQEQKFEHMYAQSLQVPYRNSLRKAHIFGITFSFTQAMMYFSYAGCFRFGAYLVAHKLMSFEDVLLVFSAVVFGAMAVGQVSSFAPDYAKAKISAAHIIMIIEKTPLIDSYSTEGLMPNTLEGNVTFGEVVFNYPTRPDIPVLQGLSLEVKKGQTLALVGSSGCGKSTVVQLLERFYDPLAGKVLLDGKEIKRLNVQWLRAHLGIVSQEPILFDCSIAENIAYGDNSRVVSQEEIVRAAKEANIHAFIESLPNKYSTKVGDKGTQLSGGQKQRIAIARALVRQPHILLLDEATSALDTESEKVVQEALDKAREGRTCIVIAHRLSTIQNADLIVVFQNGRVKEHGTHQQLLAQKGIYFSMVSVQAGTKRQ

SMILES | AUC0–tz, arithmetic mean (SD) [1, 2] | AUC0–∞, arithmetic mean (SD) [1, 2] | AUC0–tz, gMean [1, 3] | Cmax, gMean [1, 3] | AUC0–tz, gMean ([1]; Probe Drug Only, healthy males) | Cmax, gMean ([1]; Probe Drug Only, healthy males) | AUC0–tz, arithmetic mean (SD) [1, 4] | AUC0–∞, arithmetic mean (SD) [1, 4] | AUC(0-t) [1, 5] | AUC(0-t) [1, 6] | AUC(0-t) [1, 7] | AUC(0-inf) [1, 5] | Cmax [1, 5] | Cmax [1, 6] | Cmax [1, 7] | AUC0–tz, Adjusted gMean Ratio (90% CI) [1] | Cmax, Adjusted gMean Ratio (90% CI) [1] | Cmax, arithmetic mean (SD) [1, 4] | other results
CC(=O)C[C@H](c1ccccc1)c1c(O)c2ccccc2oc1=O [R-warfarin] | 23,000.0 (5360.0) ng⋅h/mL | 27,500.0 (7200.0) ng⋅h/mL | 22,457.1 ng⋅h/mL | 541.8 ng/mL | 22,615.1 ng⋅h/mL | 525.0 ng/mL | 23,000.0 (4860.0) ng⋅h/mL | 27,900.0 (6680.0) ng⋅h/mL |  |  |  |  |  |  |  |  |  |  | 
Cc1ncc2n1-c1ccc(Cl)cc1C(c1ccccc1F)=NC2 [Midazolam, midazolam] |  |  |  |  |  |  |  |  | 16.7 ng·h/mL | 16.6 ng·h/mL | 23.5 ng·h/mL | 17.4 ng·h/mL | 6.9 ng/mL | 6.6 ng/mL | 8.5 ng/mL | 70.6 (63.9–78.1) % | 77.6 (67.3–89.4) % | 9.03 (3.3)* ng/mL | decrease of the adjusted gMean ratio ([1]; BI 425809 25 mg once daily): 29.4%; half-life ([1]; t1/2, gMean (geometric coefficient of variation), on a background of steady-state BI 425809): 2.8 h; t1/2, gMean (geometric coefficient of variation) ([1]; midazolam alone): 3.3 [22.8] hours; AUC0–tz, Adjusted gMean Ratio (90% CI) ([1]; listed as midazolam): 70.6%; Cmax, Adjusted gMean Ratio (90% CI) ([1]; listed as midazolam): 77.6%
CC(=O)C[C@@H](c1ccccc1)c1c(O)c2ccccc2oc1=O [S-warfarin] | 15,600.0 (3590.0) ng⋅h/mL | 17,000.0 (3880.0) ng⋅h/mL | 15,205.1 ng⋅h/mL | 553.7 ng/mL | 15,107.9 ng⋅h/mL |  | 15,400.0 (3480.0) ng⋅h/mL | 16,900.0 (3870.0) ng⋅h/mL |  |  |  |  |  |  |  |  |  |  | 
COc1ccc2[nH]c([S+]([O-])Cc3ncc(C)c(OC)c3C)nc2c1 (centres unmarked) [Omeprazole, omeprazole] | 604.0 (733.0) ng⋅h/mL |  |  |  |  |  |  |  |  | 430 ng·h/mL | 483 ng·h/mL | 609 ng·h/mL | 257 ng/mL | 225 ng/mL | 220 ng/mL |  |  |  | 
O[C@@H](COc1cccc2ncccc12)CN1CCN([C@@H]2c3ccccc3[C@@H]3[C@H](c4ccccc42)C3(F)F)CC1 [zosuquidar] |  |  |  |  |  |  |  |  |  |  |  |  |  |  |  |  |  |  | effect on P-gp-mediated transcellular transport of digoxin (in words) (P-gp): inhibited
C[C@H]1O[C@@H](O[C@H]2[C@@H](O)C[C@H](O[C@H]3[C@@H](O)C[C@H](O[C@H]4CC[C@@]5(C)[C@H](CC[C@@H]6[C@@H]5C[C@@H](O)[C@]5(C)[C@@H](C7=CC(=O)OC7)CC[C@]65O)C4)O[C@@H]3C)O[C@@H]2C)C[C@H](O)[C@@H]1O [Digoxin, digoxin] |  |  |  | 1.1 ng/mL |  | 1.1 ng/mL |  |  | 10 ng·h/mL | 9.5 ng·h/mL | 9.7 ng·h/mL | 20.1 ng·h/mL |  |  |  | 97.9 (86.6–110.6) % | 100.6 (86.9–116.5) % | 1.1 (0.3) ng/mL | Cmax, arithmetic mean (SD) [1, 2]: 1.1 (0.3) ng/mL; half-life ([1]; t1/2, arithmetic mean (SD), +BI 425809 25 mg at steady state): 54.2 h; adjusted gMean ratios for AUC0–tz and Cmax (in words) ([1]; presence vs absence of steady-state BI 425809): within ±4% of 100%
